For one data set, the system named is AZT-R HIV. The data set can be described thus: microbe, parasite or virus in culture. In kind it is cell-based, HIV-1.
In another data set the test system is WT HIV. The data set can be described thus: microbe, parasite or virus in culture. Format: cell-based, HIV-1.
The next data set addresses wt HIV-1 RT RNase H (Human immunodeficiency virus type 1 group M subtype B, UniProt P04585). The data set can be described thus: In vitro RT-RNase H activity. Format: biochemical. The following applies: read-out: IC50 RT-RNase H, recombinant HIV-1 RT.
The test system of data set [1] is HOS cells. The data set is described as follows: ATP based luciferase assay. In kind it is cell-based, human. As to conditions: for CC50: read-out: CC50 ATP-lite, HOS cells.
A further data set deals with HIV-1 RT DNA polymerase (Human immunodeficiency virus type 1 group M subtype B, UniProt P04585). The data set is described as follows: In vitro RT RNA-dependent DNA polymerase activity. In kind it is biochemical. As to conditions: read-out: IC50 RT-DNA polymerase, recombinant HIV-1 RT.
Data set [2] concerns HOS cells. The data set is described as follows: XTT cell viability assay. Format: cell-based, human. The following applies: read-out: CC50 XTT. An outline of the steps: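 HOS cells were grown in DMEM with 3.5% fetal bovine serum, 3.5% newborn calf serum and penicillin/streptomycin, then exposed to test compounds. Viability was measured with a commercial XTT kit, in which mitochondrial enzymes reduce the tetrazolium to an orange product read by absorbance. CC50 is the concentration killing half the HOS cells. Runs were done once or twice.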
On the technique in general: Formazan colour is commonly taken as a measure of viable cells.

[3] abbreviates: Human immunodeficiency virus 1, HOS, read-out: 3TC IC50.
[4] abbreviates: Human immunodeficiency virus 1, HOS, read-out: AZT IC50.
Setting [5] is: Human immunodeficiency virus 1, HOS, read-out: AZT IC50 + NaN3.
Setting [6] is: read-out: IC50 AZT-R HIV, RNHI alone, HOS cells, luciferase based assay.
Where [7] appears, read: read-out: IC50 WT HIV, RNHI alone, HOS cells, luciferase based assay.

Read-outs that look alike come from different tables or passages of the source. Marks after values point to notes of the source that are not given here. Bounds are passed on as bounds.

Consider `Nc1ccn([C@H]2CS[C@@H](CO)O2)c(=O)n1` [3TC, 2', 3'-dideoxy-3'-thiacytidine, reference compound], for which the results for the “Fold decrease of 3TC IC50 by NVP” value in the data set with AZT-R HIV and in the data set with WT HIV were around 2 fold and 2 fold, respectively. Further, the IC50 is 24 ± 14 µM in the data set on AZT-R HIV (setting [3]) and 8 ± 3 µM in the data set on WT HIV (setting [3]).

As for `Cc1cn([C@H]2C[C@H](N=[N+]=[N-])[C@@H](CO)O2)c(=O)[nH]c1=O` [AZT, zidovudine, reference compound], the “Fold decrease of AZT IC50 by NVP” value with AZT-R HIV (AZT-R HIV, 40 nM NVP, not statistically significant) is 2 fold; in the data set on WT HIV (WT HIV, 40 nM NVP, not statistically significant), 1 fold. The “Fold decrease of AZT IC50 by NaN3” value worked out at 1.4 fold with AZT-R HIV (AZT-R HIV, 0.5 mM NaN3, not statistically significant) and 0 fold in the data set with WT HIV (WT HIV, 0.5 mM NaN3, not statistically significant). For the same compound, the IC50 was found to be 0.041 ± 0.038 µM in the data set with AZT-R HIV (setting [4]), 0.056 ± 0.037 µM in the data set on AZT-R HIV (setting [5]), 0.004 ± 0.003 µM in the data set with WT HIV (setting [4]) and 0.004 ± 0.002 µM in the data set on WT HIV (setting [5]).

Regarding `O=C1S/C(=C\c2ccc(O)c(O)c2)C(=O)N1c1ccc(O)cc1` [F0444-0019], the IC50 stood at 5 ± 1.8 µM on wt HIV-1 RT RNase H, 28 µM in the data set with AZT-R HIV (setting [6]), 24 µM in the data set on WT HIV (setting [7]) and 18.5 ± 5.9 µM at HIV-1 RT DNA polymerase. The “effect of RNHI on the 3TC IC50” value with AZT-R HIV is “insignificant”. Besides, the “effect of RNHI on the AZT IC50 (fold increase)” value in the data set with AZT-R HIV and with WT HIV was ~ 5 fold each time. Moreover, the “effect of RNHI on the 3TC IC50 (fold increase)” value in the data set with WT HIV is recorded as ~ 3 fold. Besides, in the data set on HOS cells [1] (20 μM), the “% ATP relative to untreated HOS” value is 36 ± 10%. Also, the results for the CC50 with HOS cells [1] and in the data set on HOS cells [2] were 14 ± 6 µM and 24 ± 3 µM, respectively.

As for `O=C1NC(=Nc2ccccc2O)S/C1=C/c1ccc(O)c(O)c1` [F0888-0058], the IC50 is 5 ± 2.6 µM on wt HIV-1 RT RNase H, 30 µM with AZT-R HIV (setting [6]), 34 µM in the data set on WT HIV (setting [7]) and 29.6 ± 1.4 µM at HIV-1 RT DNA polymerase. Besides, the “effect of RNHI on the 3TC IC50” value in the data set on AZT-R HIV is on record as “did not see a significant effect”. For the same compound, the “effect of RNHI on the AZT IC50 (fold increase)” value with AZT-R HIV is given as 2 fold; in the data set on WT HIV, “no significant effect”. In the data set on WT HIV, the “effect of RNHI on the 3TC IC50 (fold increase)” value is on record as ~ 1.7 fold. Also, in the data set on HOS cells [1] (20 μM), the “% ATP relative to untreated HOS” value came to 41 ± 4%. Moreover, the CC50 in the data set on HOS cells [1] worked out at 14 ± 3 µM; in the data set with HOS cells [2] it was 16 ± 5 µM.

Turning to `Cc1c[nH]c2c1C(c1ccc(O)c(O)c1)C(C#N)=C(N)O2` (stereo not shown) [F0915-1507], the IC50 was 5.8 ± 2.2 µM on wt HIV-1 RT RNase H, 49 µM in the data set on AZT-R HIV (setting [6]), 50 µM with WT HIV (setting [7]) and above 100 µM on HIV-1 RT DNA polymerase. Also, the “effect of RNHI on the AZT IC50 (fold increase)” value with AZT-R HIV and in the data set with WT HIV was “no significant effect” each time. In the data set with HOS cells [1] (50 μM, one or two assays), the “% ATP relative to untreated HOS” value was 46^a %. For the same compound, the CC50 in the data set with HOS cells [1] was 44 ± 14 µM; with HOS cells [2], 52 µM.

In the case of `O=C(CSc1ncccc1C(=O)O)c1ccc(O)c(O)c1` [F3253-0041], the IC50 at wt HIV-1 RT RNase H was 2.9 ± 1.1 µM; with AZT-R HIV (setting [6]), 59 µM; in the data set on WT HIV (setting [7]), 70 µM; on HIV-1 RT DNA polymerase, above 100 µM. The “effect of RNHI on the AZT IC50 (fold increase)” value is on record as “decreased the AZT IC50” with AZT-R HIV and “little to no effect” with WT HIV. In addition, the “% ATP relative to untreated HOS” value in the data set on HOS cells [1] (70 μM, one or two assays) is 92^a %. The CC50 in the data set on HOS cells [1] was 160 µM; in the data set with HOS cells [2], 370 µM.

On to `O=C(O)CC1CC(=O)Oc2c1ccc(O)c2O` (stereo not shown) [F3284-8495], for which the IC50 at wt HIV-1 RT RNase H is 3.3 ± 0.7 µM; in the data set with AZT-R HIV (setting [6]), 54 µM; with WT HIV (setting [7]), 58 µM; at HIV-1 RT DNA polymerase it was above 100 µM. Besides, the “effect of RNHI on the AZT IC50 (fold increase)” value is reported as “decreased the AZT IC50” in the data set on AZT-R HIV and “little to no effect” in the data set with WT HIV. The “% ATP relative to untreated HOS” value in the data set on HOS cells [1] (70 μM, one or two assays) is on record as 87^a %. The CC50 with HOS cells [1] was found to be 67 µM; in the data set with HOS cells [2] it was 120 µM.

On to `Cc1ccnc2c1NC(=O)c1cccnc1N2C1CC1` [NVP, nevirapine, reference compound], for which the IC50 with AZT-R HIV (Human immunodeficiency virus 1, HOS, read-out: IC50 of NVP for blocking replication) was determined as 0.027 ± 0.001 µM. Besides, in the data set with WT HIV (40 nM NVP, HOS cells), the “reduction of infectivity of the virus stock” value is given as ~ 60%.

Regarding `[N-]=[N+]=[N-].[Na+]` [NaN3, sodium azide, reference compound], the “effect of NaN3 on the IC50 for AZT” value in the data set with AZT-R HIV and with WT HIV was “no significant effect” throughout. For the same compound, the “% ATP relative to untreated HOS” value in the data set on HOS cells [1] (0.5 mM) amounted to 31 ± 8%. The “reduction of the level of ATP in HOS cells” value in the data set on HOS cells [1] (0.5 mM NaN3) is recorded as ~ 70%.

As a reminder, the IC50 is the concentration that gives 50% inhibition. What is called CC50 is the concentration that lowers cell viability or growth by half.

The values are drawn from PMC3262452 (Virology, 2011).
